From ChEMBL document CHEMBL3232713, “Synthesis, antiproliferative and anti-dengue virus evaluations of 2-aroyl-3-arylquinoline derivatives” (Eur J Med Chem, 2014) come the findings set out here.

A word on the IC50: it is the concentration at which inhibition is half-maximal. Usually GI50 stands for the concentration giving 50% growth inhibition. Lower therefore signals more potent growth inhibition. In general, inhibition refers to the drop in the measured response relative to a control, in per cent. A low value points to a response near the control. Usually CC50 stands for the concentration at which the toxic effect on the cells reaches its halfway point.

The source made the active and inactive calls. The rule behind the calls is not given here.

In the first series the test system is West Nile virus. Nature of the series: Antiviral activity against West Nile virus by cell based assay. The format is functional, organism-based.
Settings: not given
In the case of `CCOc1ccc2nc(C)cc(Nc3ccc(OCc4ccccc4Cl)cc3)c2c1`, inhibition was half-maximal at 1.9 µM (IC50).

Test system in a further series: not listed separately
Nature of the series: Growth inhibition of human Hep3B cells. The series is classed as functional, Hep 3B2.
Settings: not given
`Fc1ccc2nc(-c3ccc(OCCN4CCCCC4)cc3)c(-c3ccc(OCCN4CCCCC4)cc3)cc2c1` came in with a GI50 of 0.71 µM.

The next series relates to MDA-MB-231. Nature of the series: Growth inhibition of human MDA-MB-231 cells. The format is functional.
Settings: not given
Compound `Fc1ccc2nc(-c3ccc(OCCN4CCCCC4)cc3)c(-c3ccc(OCCN4CCCCC4)cc3)cc2c1` showed a concentration for 50% growth inhibition (GI50) of 0.72 µM. This lies in the sub-micromolar range.

For another series, the system named is dengue virus type 2. Nature of the series: Antiviral activity against DENV2 16681 infected in human Huh-7 cells at 5 uM after 3 days by luciferase reporter gene assay. To be noted: Dengue virus, 16681, Huh-7, 72 h. The series is classed as functional. In general terms: Reporter assays use an easily measured gene product as a stand-in for the process of interest.
Take `COc1ccc(-c2cc3ccccc3nc2C(O)c2ccccc2)cc1` (centres undefined): the inhibition at 5 µM is 45.3%.
Regarding `O=C(c1ccccc1)c1nc2ccccc2cc1-c1ccc(F)cc1`, testing at 5 µM gave an inhibition of 20.1%.
On to `O=C(c1ccccc1)c1nc2ccc(F)cc2cc1-c1ccc(F)cc1`, for which the inhibition at 5 µM was found to be 32.1%.
The compound `COc1ccc(-c2cc3cc(F)ccc3nc2C(=O)c2ccccc2)cc1` came in with an inhibition at 5 µM of 7.24%.
The same measure, in the same setting: as for `COc1ccc(-c2cc3cc(F)ccc3nc2C(O)c2ccccc2)cc1` (centres undefined), the figure is 16.1%; as for `COc1ccc(-c2cc3ccccc3nc2C(O)c2cc(OC)c(OC)c(OC)c2)cc1` (centres undefined), 22.3%.
Still for that read-out and setting: under `COc1ccc(-c2cc3ccccc3nc2C(O)c2ccc(OC)cc2)cc1` (centres undefined) stands 33.5%; under `COc1ccc(-c2cc3cc(OC)ccc3nc2C(=O)c2ccccc2)cc1`, 36.2%.
Turning to `COc1ccc(C(=O)c2nc3ccccc3cc2-c2ccc(OC)cc2)cc1`, testing at 5 µM gave an inhibition of 10.1%.
On the same count and under the same terms, as for `OC(c1ccccc1)c1nc2ccccc2cc1-c1ccc(F)cc1` (centres undefined), the figure is 13.1%.

The next series concerns dengue virus type 2. Nature of the series: Antiviral activity against DENV2 16681 infected in human Huh-7 cells at 20 uM after 3 days by luciferase reporter gene assay. To be noted: Dengue virus, 16681, Huh-7, 72 h. The format is functional.
Take `COc1ccc(-c2cc3ccccc3nc2C(O)c2ccccc2)cc1` (centres undefined): at 20 µM the inhibition was 65.1%.
The compound `O=C(c1ccccc1)c1nc2ccccc2cc1-c1ccc(F)cc1` registered an inhibition at 20 µM of 14.1%.
Turning to `O=C(c1ccccc1)c1nc2ccc(F)cc2cc1-c1ccc(F)cc1`, the inhibition at 20 µM was found to be 9.13%.
Same read-out and setting: as for `COc1ccc(-c2cc3cc(F)ccc3nc2C(=O)c2ccccc2)cc1`, the figure is 5.11%; as for `COc1ccc(-c2cc3cc(F)ccc3nc2C(O)c2ccccc2)cc1` (centres undefined), 19.1%; as for `COc1ccc(-c2cc3ccccc3nc2C(O)c2cc(OC)c(OC)c(OC)c2)cc1` (centres undefined), 38.2%.
Same read-out and setting: under `COc1ccc(-c2cc3ccccc3nc2C(O)c2ccc(OC)cc2)cc1` (centres undefined) stands 58.5%.
The same measure, in the same setting: under `COc1ccc(-c2cc3cc(OC)ccc3nc2C(=O)c2ccccc2)cc1` stands 53.1%.
Compound `COc1ccc(C(=O)c2nc3ccccc3cc2-c2ccc(OC)cc2)cc1` came in with an inhibition at 20 µM of 14.1%.
Same read-out and setting: as for `OC(c1ccccc1)c1nc2ccccc2cc1-c1ccc(F)cc1` (centres undefined), the figure is 10.2%.

Test system in the next series: not listed separately
Nature of the series: Cytotoxicity against human HuH7 cells assessed as cell viability at 20 uM after 3 days by XTT assay. The format is cell-based, Huh-7. To be noted: read-out: Activity.
As to `COc1ccc(-c2cc3ccccc3nc2C(O)c2ccccc2)cc1` (centres undefined), the viability at 72 h, 20 µM was 96.6%.
The same measure, in the same setting: as for `O=C(c1ccccc1)c1nc2ccccc2cc1-c1ccc(F)cc1`, the figure is 74.8%.
Same read-out and setting: as for `O=C(c1ccccc1)c1nc2ccc(F)cc2cc1-c1ccc(F)cc1`, the figure is 96.3%; as for `COc1ccc(-c2cc3cc(F)ccc3nc2C(=O)c2ccccc2)cc1`, 96%.
With `COc1ccc(-c2cc3cc(F)ccc3nc2C(O)c2ccccc2)cc1` (centres undefined), the viability at 72 h, 20 µM worked out at 87.4%.
Regarding `COc1ccc(-c2cc3ccccc3nc2C(O)c2cc(OC)c(OC)c(OC)c2)cc1` (centres undefined), the viability at 72 h, 20 µM is 93.6%.
Still for that read-out and setting: under `COc1ccc(-c2cc3ccccc3nc2C(O)c2ccc(OC)cc2)cc1` (centres undefined) stands 71.1%.
Same read-out and setting: as for `COc1ccc(-c2cc3cc(OC)ccc3nc2C(=O)c2ccccc2)cc1`, the figure is 87.6%; as for `COc1ccc(C(=O)c2nc3ccccc3cc2-c2ccc(OC)cc2)cc1`, 96.1%.
On the same count and under the same terms, under `OC(c1ccccc1)c1nc2ccccc2cc1-c1ccc(F)cc1` (centres undefined) stands 109%.

Test system in a further series: not listed separately
Nature of the series: Cytotoxicity against human HuH7 cells assessed as cell viability at 100 uM after 3 days by XTT assay. The series is classed as cell-based, Huh-7. To be noted: read-out: Activity. In general terms: Tetrazolium assays rely on reduction of a dye to a coloured formazan, in cell work by metabolically active cells.
For the compound `COc1ccc(-c2cc3ccccc3nc2C(O)c2ccccc2)cc1` (centres undefined), the viability at 72 h, 100 µM was 68.1%.
For the compound `O=C(c1ccccc1)c1nc2ccccc2cc1-c1ccc(F)cc1`, the viability at 72 h, 100 µM was found to be 45.9%.
Regarding `O=C(c1ccccc1)c1nc2ccc(F)cc2cc1-c1ccc(F)cc1`, the viability at 72 h, 100 µM worked out at 75.1%.
On the same count and under the same terms, as for `COc1ccc(-c2cc3cc(F)ccc3nc2C(=O)c2ccccc2)cc1`, the figure is 89.7%; as for `COc1ccc(-c2cc3cc(F)ccc3nc2C(O)c2ccccc2)cc1` (centres undefined), 30.7%.
On the same count and under the same terms, under `COc1ccc(-c2cc3ccccc3nc2C(O)c2cc(OC)c(OC)c(OC)c2)cc1` (centres undefined) stands 62.5%.
`COc1ccc(-c2cc3ccccc3nc2C(O)c2ccc(OC)cc2)cc1` (centres undefined): the viability at 72 h, 100 µM amounted to 31.9%.
For `COc1ccc(-c2cc3cc(OC)ccc3nc2C(=O)c2ccccc2)cc1`, the viability at 72 h, 100 µM was 84.3%.
Regarding `COc1ccc(C(=O)c2nc3ccccc3cc2-c2ccc(OC)cc2)cc1`, the viability at 72 h, 100 µM came out at 68.2%.
In the case of `OC(c1ccccc1)c1nc2ccccc2cc1-c1ccc(F)cc1` (centres undefined), the viability at 72 h, 100 µM was 90.9%.

Another series has as its system dengue virus type 2. Nature of the series: Antiviral activity against DENV2 16681 infected in human Huh-7 cells after 3 days by luciferase reporter gene assay. The format is functional, organism-based. To be noted: Dengue virus, 16681, Huh-7, 72 h.
In turn, `COc1ccc(-c2cc3ccccc3nc2C(O)c2ccccc2)cc1` (centres undefined) returned an IC50 of 12.6 µM.
Still for that read-out and setting: as for `COc1ccc(-c2cc3ccccc3nc2C(O)c2ccc(OC)cc2)cc1` (centres undefined), the figure is 18.2 µM; as for `COc1ccc(-c2cc3cc(OC)ccc3nc2C(=O)c2ccccc2)cc1`, 17.4 µM.

Test system in the next series: not listed separately
Nature of the series: Cytotoxicity against human HuH7 cells assessed as cell viability after 3 days by XTT assay.
Settings: not given
The series is classed as cell-based, Huh-7.
In the case of `COc1ccc(-c2cc3ccccc3nc2C(O)c2ccccc2)cc1` (centres undefined), the CC50 at 72 h was more than 100 µM.
For `COc1ccc(-c2cc3ccccc3nc2C(O)c2ccc(OC)cc2)cc1` (centres undefined), the CC50 at 72 h turned out to be 63.1 µM.
On the same count and under the same terms, under `COc1ccc(-c2cc3cc(OC)ccc3nc2C(=O)c2ccccc2)cc1` stands more than 100 µM.

Test system in the next series: not listed separately
Nature of the series: Selectivity index, ratio of CC50 for human HuH7 cells to IC50 for DENV2 16681.
Settings: not given
The series is classed as functional, Huh-7.
`COc1ccc(-c2cc3ccccc3nc2C(O)c2ccccc2)cc1` (centres undefined): the “Ratio CC50/IC50” value is on record as more than 7.96.
Same read-out and setting: under `COc1ccc(-c2cc3ccccc3nc2C(O)c2ccc(OC)cc2)cc1` (centres undefined) stands 3.47.
Consider `COc1ccc(-c2cc3cc(OC)ccc3nc2C(=O)c2ccccc2)cc1`, for which the “Ratio CC50/IC50” value is more than 5.76.

Another series deals with dengue virus type 2. Nature of the series: Antiviral activity against DENV2 16681 infected in human Huh-7 cells assessed as reduction of viral NS2B protein expression at 5 to 20 uM after 3 days by Western blot analysis. The format is functional, organism-based.
Settings: not given
Summed up:
(§1)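 Huh-7-DV-Fluc cells exposed 3 days to compound at 5 and 20 µM, or 5–40 µM for dose series, 0.1% DMSO mock; lysates immunoblotted with rabbit polyclonal anti-NS2B (1:3000), GAPDH (1:10000) as loading control.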
Regarding `COc1ccc(-c2cc3ccccc3nc2C(O)c2ccccc2)cc1` (centres undefined), the result was Active.
In the case of `COc1ccc(-c2cc3ccccc3nc2C(O)c2ccc(OC)cc2)cc1` (centres undefined), the outcome was Active.

The next series has as its system dengue virus type 2. Nature of the series: Antiviral activity against DENV2 16681 infected in human Huh-7 cells assessed as reduction of viral NS5 mRNA expression at 5 to 20 uM after 3 days by RT-PCR analysis. The series is classed as functional, organism-based.
Settings: not given
Summed up:
(§2)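 Huh-7-DV-Fluc cells treated 3 days with compound at 5 and 20 µM (dose series 5–40 µM), 0.1% DMSO mock; total RNA extracted, DENV2 RNA quantified by RT-qPCR normalized to cellular GAPDH mRNA; mean ± SD of triplicate experiments.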
For `COc1ccc(-c2cc3ccccc3nc2C(O)c2ccccc2)cc1` (centres undefined), the result was Active.
Same read-out and setting: as for `COc1ccc(-c2cc3ccccc3nc2C(O)c2ccc(OC)cc2)cc1` (centres undefined), the entry is “Active”.

The next series deals with dengue virus type 2. Nature of the series: Antiviral activity against DENV2 16681 infected in human Huh-7 cells assessed as reduction of viral NS2B protein expression after 3 days by Western blot analysis. The series is classed as functional, organism-based.
Settings: not given
Summed up:
as §1
A general note: In western blotting, separated proteins are transferred to a membrane and probed.
`COc1ccc(-c2cc3ccccc3nc2C(O)c2ccccc2)cc1` (centres undefined): the Activity result is “Dose-dependent effect”.

Another series concerns dengue virus type 2. Nature of the series: Antiviral activity against DENV2 16681 infected in human Huh-7 cells assessed as reduction of viral NS5 mRNA expression after 3 days by RT-PCR analysis. The format is functional, organism-based.
Settings: not given
Put shortly: as §2
On to `COc1ccc(-c2cc3ccccc3nc2C(O)c2ccccc2)cc1` (centres undefined), for which the Activity result is “Dose-dependent effect”.

The next series deals with dengue virus type 2. Nature of the series: Antiviral activity against DENV2 by cell based assay.
Settings: not given
The series is classed as functional, organism-based.
`CCOc1ccc2nc(C)cc(Nc3ccc(OCc4ccccc4Cl)cc3)c2c1`: the 50% inhibitory concentration (IC50) turned out to be 5 µM.
